High-throughput results (PubChem BioAssay)
An excerpt weighted towards active compounds, which were near 1% of everything screened.
DDE Tn6 FP inh = DD(E)-Tn6 binding inhibition, primary FP screen; Fibrin DD(E) TRITC-Tn6 fluorescence polarization displacement; inhibition, % at 8.3 µM; actives 0.21% (n = 370,000); AID 720509;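 active means inhibition above a per-campaign cutoff: mean of compounds within control limits plus 3 SD, cut at about 15% in these data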;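 further: 0% = median of all compound wells on the plate and 100% = blocking peptide control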
Neddyl block = inhibitors of human cullin neddylation. TR-FRET cullin neddylation, biochemical. AID 651699. P61081+Q13564. inhibition, % at 25 µM. actives 0.58% (n = 360,000); in the data active means inhibition above about 36%
PKA-R1A activ = activates the PKA-R1A holoenzyme complex. P00514+P68181. PKA-R1A dissociation, Cy5-IP20 fluorescence polarization; scaled: DMSO 0%, 113 µM cGMP 100%. activation, % at 11.4 µM. actives 0.083% (n = 340,000). AID 504707;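 active means percent activation above the mean of all tested compounds plus 3 SD, cut at about 19% in these data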;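 further: higher means more PKAc released from R1A so a rise in polarization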
PKA-R2B activ = activators of human PKA-R2B complex. P22694+P31323. PKA-R2B holoenzyme dissociation, Cy5-IP20 fluorescence polarization; R2B truncated from residue 108, S112A mutant; 0% DMSO only, 100% 113 µM cGMP. activation, % at 11.4 µM. actives 0.079% (n = 340,000);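 active means activation above a cutoff set at the mean over all compounds plus 3 SD, cut at about 18% in these data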;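 further: higher means more holoenzyme dissociation and a rise in polarization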
Target sequence (P31323 whole entry, looked up, other chains not shown, the tested form may be a part): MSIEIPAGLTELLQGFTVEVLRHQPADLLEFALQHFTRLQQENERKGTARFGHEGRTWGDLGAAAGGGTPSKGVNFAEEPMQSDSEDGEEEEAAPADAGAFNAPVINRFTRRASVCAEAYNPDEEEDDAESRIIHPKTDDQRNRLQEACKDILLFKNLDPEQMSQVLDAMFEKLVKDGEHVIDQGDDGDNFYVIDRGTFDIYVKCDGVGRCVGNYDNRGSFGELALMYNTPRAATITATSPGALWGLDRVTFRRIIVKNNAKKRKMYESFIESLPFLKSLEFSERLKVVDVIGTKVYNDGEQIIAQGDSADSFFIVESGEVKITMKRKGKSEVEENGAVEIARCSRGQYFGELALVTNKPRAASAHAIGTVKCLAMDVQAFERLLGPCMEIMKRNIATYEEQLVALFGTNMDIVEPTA
DDE Tn7 FP inh = DD(E)-Tn7 binding inhibition, primary FP screen; FP displacement of FITC-Tn7 peptide from fibrin DD(E); 0% = median of compound wells per plate; actives 0.13% (n = 370,000); inhibition, % at 8.3 µM; P02675; AID 720508;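 active means inhibition above the mean of compounds falling within the control limits plus 3 SD of them, cut at about 14% in these data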;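 further: 0% = plate median of compound wells and 100% = 10 µM Aha-Tn7 peptide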
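Test system – human fibrin DD(E) · Times – 10 min preincubation, 3 h with tracer, room temperature · Detection – fluorescence polarization of the labelled Tn7 tracer · Measure – percent inhibition normalized to high-control wells · Benchmarks – high control wells with 10 µM unlabelled Aha-Tn7 peptide (full inhibition) · Repeats – singlicate testing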
DDE Tn6 FP ctr = DD(E)-Tn6 binding inhibition, counter-screen; shares compounds with DDE Tn6 FP inh; Fibrin DD(E), TRITC-Tn6 fluorescence polarization displacement; 0% = median of compound wells, not DMSO; inhibition, % at 8.3 µM; actives 2% (n = 680); AID 720621;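 active means inhibition above the mean of test compounds lying between the control limits plus 3 SD of those, cut at about 14% in these data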;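 further: 0% = median of compound wells and 100% = wells with Aha-Tn7 blocking peptide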
Tn6 DDE conf = confirmation of inhibitors of Tn6 binding to human fibrin DD(E). shares compounds with DDE Tn6 FP inh. actives 10% (n = 680). inhibition, % at 8.3 µM. AID 720631. FP displacement of TRITC-Tn6 peptide from DD(E); 0% = per-plate median of test wells;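 active means inhibition above the mean of compounds lying within the control limits plus 3 SD, cut at about 16% in these data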;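 further: 100% = high control wells holding a competing inhibitor peptide at 10 µM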
An asterisk follows results filed as active.

O=C(Nc1nnc(SCC(=O)N2CCCC2)s1)C1CC(=O)N(c2ccc(F)cc2)C1 (stereo unspecified) was read as DDE Tn6 FP inh 3, Neddyl block -9, PKA-R1A activ 6, PKA-R2B activ 4 and DDE Tn7 FP inh 1.
`CCCCCCCCN1C(=O)[C@@H](CC(=O)NCCC(C)C)C[C@@]2(C(=O)OC)C1=C[C@H](C(C)(C)C)O[C@@H]2C` gave DDE Tn6 FP inh 16*, DDE Tn7 FP inh -5, DDE Tn6 FP ctr 2 and Tn6 DDE conf -4.
CCC[C@H]1[C@@H](OC(=O)NC(CC)CC)CC[C@@]23CCCN2C(=O)CCC[C@@H]13 was read as DDE Tn6 FP inh 8 and DDE Tn7 FP inh 1.
For Cc1nn(-c2ccc(F)cc2)c2c1cc(C#N)c1nc3ccccc3n12 the results were DDE Tn6 FP inh 16*, Neddyl block -40, PKA-R1A activ 12, PKA-R2B activ 3, DDE Tn7 FP inh -1, DDE Tn6 FP ctr 0 and Tn6 DDE conf -1.
Screening COc1ccc(NC(=O)C(=O)N/N=C/c2cccnc2)c(OC)c1 returned DDE Tn6 FP inh 16*, Neddyl block -3, PKA-R1A activ -2, PKA-R2B activ 2, DDE Tn7 FP inh 8, DDE Tn6 FP ctr 2 and Tn6 DDE conf -3.
Screening CC1=C(C(=O)OC2CCCCCC2)C(c2ccc(C)o2)C2=C(CCCC2=O)N1 (stereo unspecified) returned DDE Tn6 FP inh -4, PKA-R1A activ -15, PKA-R2B activ -18 and DDE Tn7 FP inh 1.
COc1ccc(N)c2c1C(=O)c1ccccc1C2=O was read as DDE Tn6 FP inh 72*, Neddyl block -92, PKA-R1A activ -17, PKA-R2B activ 4, DDE Tn7 FP inh 3, DDE Tn6 FP ctr 4 and Tn6 DDE conf 58*.
`O=C1c2ccccc2C(=O)c2c(O)c(O)cc(O)c21` gave DDE Tn6 FP inh 65*, Neddyl block -84, PKA-R1A activ -2, PKA-R2B activ 0, DDE Tn7 FP inh 3, DDE Tn6 FP ctr 7 and Tn6 DDE conf 88*.
Screening CC(=O)c1cc(-c2cc3ccccc3o2)c(=O)n2c1CCC2 returned DDE Tn6 FP inh 1 and DDE Tn7 FP inh 1.
Screening CCOC(=O)c1sc(N(Cc2ccccc2)C(=O)COC(=O)c2ccc(O)cc2)nc1C returned DDE Tn6 FP inh 27*, Neddyl block -24, PKA-R1A activ -2, PKA-R2B activ 1, DDE Tn7 FP inh 6, DDE Tn6 FP ctr 9 and Tn6 DDE conf -3.
Screening Cc1ccc2[nH]c(=O)c(CN(Cc3cccnc3)Cc3nnnn3CC3CCCO3)cc2c1 (stereo unspecified) returned DDE Tn6 FP inh 0, Neddyl block 1, PKA-R1A activ 2, PKA-R2B activ 0 and DDE Tn7 FP inh -8.
Screening CN1CC=C2C(C#N)=C(N)C(C#N)(C#N)[C@H](c3cccc(Cl)c3)C2C1 (stereo partly specified) returned DDE Tn6 FP inh 18*, PKA-R1A activ -2, PKA-R2B activ -6, DDE Tn7 FP inh -2, DDE Tn6 FP ctr 4 and Tn6 DDE conf -4.
Screening CCn1c(SCC(=O)Nc2ccc3c(c2)OCCO3)nnc1-c1ccccn1 returned DDE Tn6 FP inh -3, Neddyl block 0, PKA-R1A activ -10, PKA-R2B activ -7 and DDE Tn7 FP inh 5.
`CC1(C)CC(=O)c2cc(OCC(=O)N3CCCCCC3)ccc2O1` gave DDE Tn6 FP inh 7, PKA-R1A activ -10, PKA-R2B activ -3 and DDE Tn7 FP inh 1.
OC(c1ccccc1)(c1ccccc1)C1CCN(CCCOc2ccc(C(F)(F)F)cc2)CC1 was read as DDE Tn6 FP inh -13 and DDE Tn7 FP inh 0.
Screening CC(=O)N1CCN(C(=O)CCNS(=O)(=O)c2ccc(Br)cc2)CC1 returned DDE Tn6 FP inh 18*, Neddyl block -12, PKA-R1A activ -9, PKA-R2B activ 14, DDE Tn7 FP inh 0, DDE Tn6 FP ctr 0 and Tn6 DDE conf -4.
